Measurements collected from several papers.
Each line is one published result; the experiments were not run side by side. Values after ≈ are worked out from the molar mass of the structure shown.

| Structure (SMILES) | tested on | assay | system | setting | endpoint | value |
| --- | --- | --- | --- | --- | --- | --- |
| Cc1nc2c(N)nc(N)nc2n1C(Cc1ccc(O)cc1)C(=O)O (stereo not drawn) | unidentified influenza virus | viral replication | A549, H1N1 PR8 | 24 h | IC50 | 0.024 µM |
| O=C(c1cccc(F)c1)c1c[nH]c2ncc(-c3ccc(N4CCNCC4)nc3)cc12 | A549 | cell growth or viability, MTT | – | 10 µM, 48 h | viability | 62.8% |
| CC(C)=CCC/C(C)=C/COc1cc(O)cc(O)c1C(=O)c1ccccc1 | – | ABTS scavenging, absorbance | – | 5 min | IC50 | 380 µM |
| CCC1(c2ccc(N)cc2)CCC(=O)NC1=O (stereo not drawn) | PC-3 | cell growth or viability, CCK-8 | – | 48 h | IC50 | > 50 µM |
| Cc1ccc(CN2C(=O)/C(=N\NC(=O)c3cc4ccccc4[nH]3)c3ccccc32)cc1 | A549 | cell growth or viability | – | 30 µM | inhibition | 91.9% |
| COC(=O)C(Cc1ccccc1)n1c(C)nc2c(N)nc(=O)[nH]c21 (stereo not drawn) | unidentified influenza virus | viral replication | A549, H1N1 PR8 | 24 h | IC50 | 0.34 µM |
| C[C@]12CCC(=O)C[C@@H]1CC[C@@H]1[C@@H]2CC[C@@]2(C)[C@H]1CC[C@]2(C)O | NIH3T3 | cell growth or viability, MTT | – | 24 h | IC50 | > 30 µM |
| O=C(NCCCNc1c2c(nc3ccccc13)CCCC2)c1ccccc1O | – | ABTS scavenging | – | 1 h | IC50 | 27.7 µM |
| CC(C)(C)OC(=O)N1CCN(c2ccc(-c3cnc4[nH]cc(C(=O)c5cccc(F)c5)c4c3)cn2)CC1 | A549 | cell growth or viability, MTT | – | 10 µM, 48 h | viability | 93.7% |
| COC(=O)C(Cc1c[nH]c2ccccc12)n1c(C)nc2c(N)nc(=O)[nH]c21 (stereo not drawn) | unidentified influenza virus | viral replication | A549, H1N1 PR8 | 24 h | IC50 | 0.31 µM |
| Oc1c(Cl)cc(Cl)c(Cl)c1Cc1c(O)c(Cl)cc(Cl)c1Cl | Betapolyomavirus hominis | viral replication, inhibitor, qPCR | Vero | 30 µM, 5 days | inhibition | ~70% |
| O=C(c1ccc(F)cc1)c1c[nH]c2ncc(-c3ccc(N4CCOCC4)nc3)cc12 | A549 | cell growth or viability, MTT | – | 10 µM, 48 h | viability | 77.1% |
| Nc1ncnc2c([C@@H]3N[C@H](CO)[C@@H](O)[C@H]3O)c[nH]c12 | unidentified influenza virus | viral replication, inhibitor | MDCK | 0.1 µM | inhibition | 0% |
| C[C@@H]1[C@H](O)[C@@H](C)/C=C/C=C/C=C/C=C/C=C/C=C/C=C/[C@H](O[C@@H]2O[C@H](C)[C@@H](O)[C@H](N)[C@@H]2O)C[C@@H]2O[C@](O)(C[C@@H](O)C[C@@H](O)[C@H](O)CC[C@@H](O)C[C@@H](O)CC(=O)O[C@H]1C)C[C@H](O)[C@H]2C(=O)O | Leishmania donovani | parasite growth | – | amastigote | IC50 | 0.21 mg/L |
| Cc1nc2c(N)nc(N)nc2n1CC(=O)O | unidentified influenza virus | viral replication | A549, H1N1 PR8 | 24 h | IC50 | 0.526 µM |
| CCOC(=O)c1c(CSc2ccccc2)n(C)c2cc(Br)c(O)c(CN(C)C)c12.Cl.O | Punta Toro virus | cytopathic effect | – | – | MIC50 | > 100 mg/L |
| O=C(c1ccc(F)cc1)c1c[nH]c2ncc(-c3ccc(N4CCNCC4)cc3)cc12 | A549 | cell growth or viability, MTT | – | 10 µM, 48 h | viability | 89.1% |
| Cc1cc(C(C)(C)C)c(O)c(C(C)(C)C)c1 | – | ABTS scavenging, absorbance | – | 5 min | IC50 | 0.08 µM |
| O=C(NCCCCCCNc1c2c(nc3ccccc13)CCCC2)c1ccccc1O | – | ABTS scavenging | – | 1 h | IC50 | 21.3 µM |
| N#Cc1cc2c(-c3ccccc3)n[nH]c2c(Nc2ccccc2)n1 | PC-3 | cell growth or viability, MTS | – | 48 h | IC50 | 2.1 µM |
| CCOC(=O)C1=C[C@@H](OC(CC)CC)[C@H](NC(C)=O)[C@@H](N)C1 | unidentified influenza virus | viral replication | A549, H1N1 PR8 | 24 h | IC50 | 0.18 µM |
| O=C(N/N=C1\C(=O)N(Cc2ccccc2)c2ccc(F)cc21)c1cc2ccccc2[nH]1 | A549 | cell growth or viability | – | 30 µM | inhibition | 99.1% |
| N=C(N)c1ccc(OCCCCCOc2ccc(C(=N)N)cc2)cc1 | Leishmania donovani | parasite growth | – | amastigote | IC90 | 9 mg/L (≈ 26.4 µM) |
| COc1ccc(O)c(C(C)(C)C)c1 | – | ABTS scavenging | – | – | IC50 | 5.07 mg/L |
